Data on ten molecules can be found in ChEMBL document CHEMBL4665752, “Synthesis and Antifungal Activity of Chromones and Benzoxepines from the Leaves of Ptaeroxylon obliquum” (2020).

Converted amounts (≈) assume the structure as drawn.

What all share (format): functional
Experiment [1] relates to Cryptococcus neoformans. The experiment in a line: Antifungal activity against Cryptococcus neoformans after 48 hrs by microdilution assay. The method, boiled down:
(§1)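 Broth microdilution in triplicate; compounds in DMSO, serially diluted in sterile distilled water, final 25 to 0.2 μg/mL; fungi kept on Sabouraud dextrose agar, inocula diluted in Sabouraud dextrose broth. p-Iodonitrotetrazolium violet (0.2 mg/mL stock) added as growth indicator; incubation 35 °C, 100% relative humidity. MIC = lowest concentration inhibiting growth, read at 24 and 48 h. Amphotericin B positive, DMSO negative control.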
On the technique in general: Broth dilution looks for growth in wells or tubes with falling amounts of substance.

In experiment [2] the test system is Cryptococcus neoformans. The experiment in a line: Antifungal activity against Cryptococcus neoformans after 24 hrs by microdilution assay. The method, boiled down: as §1
Experiment [3] has as its system Candida albicans. The experiment in a line: Antifungal activity against Candida albicans ATCC 10231 after 48 hrs by microdilution assay. The method in brief: as §1
The test system of experiment [4] is Candida albicans. Put plainly: Antifungal activity against Candida albicans ATCC 10231 after 24 hrs by microdilution assay. The method, boiled down: as §1

`Cc1cc(=O)c2c(O)cc3c(c2o1)CC=C(CO)CO3`: the minimum inhibitory concentration (MIC) in the experiment with Cryptococcus neoformans [1] was 5.7 µM (≈ 1.56 µg/mL); with Cryptococcus neoformans [2], 5.7 µM (≈ 1.56 µg/mL); against Candida albicans [3], 11.4 µM (≈ 3.13 µg/mL); against Candida albicans [4], 11.4 µM (≈ 3.13 µg/mL).

`Cc1cc(=O)c2c(O)c3c(cc2o1)OCC(CO)=CC3`: the minimum inhibitory concentration (MIC) against Cryptococcus neoformans [1] was 5.7 µM (≈ 1.56 µg/mL); in the experiment on Cryptococcus neoformans [2] it was 5.7 µM (≈ 1.56 µg/mL); against Candida albicans [3] it was 11.4 µM (≈ 3.13 µg/mL); with Candida albicans [4], 11.4 µM (≈ 3.13 µg/mL).

Consider `C=CCc1c(O)cc(O)c2c(=O)cc(C)oc12`, for which the minimal inhibitory concentration (MIC) in the experiment on Cryptococcus neoformans [1], against Cryptococcus neoformans [2], in the experiment on Candida albicans [3] and against Candida albicans [4] was 13.5 µM (≈ 3.14 µg/mL) each time.

With `C=CCc1c2c(c(O)c(C(C)=O)c1OC)C=CC(C)(C)O2`, the MIC in the experiment on Cryptococcus neoformans [1] is 43.3 µM (≈ 12.5 µg/mL); against Cryptococcus neoformans [2], 21.7 µM (≈ 6.26 µg/mL); in the experiment on Candida albicans [3] it was 86.7 µM (≈ 25 µg/mL); against Candida albicans [4], 86.7 µM (≈ 25 µg/mL).

As for `C=CCc1c2c(c(O)c3c(=O)cc(C)oc13)C=CC(C)(C)O2`, the MIC stood at 10.5 µM (≈ 3.13 µg/mL) in the experiment on Cryptococcus neoformans [1], 10.5 µM (≈ 3.13 µg/mL) against Cryptococcus neoformans [2], 83.8 µM (≈ 25 µg/mL) against Candida albicans [3] and 41.9 µM (≈ 12.5 µg/mL) with Candida albicans [4].

Regarding `COc1cc2c(c(OC)c1C(C)=O)CC=C(CO)CO2`, the minimal inhibitory concentration (MIC) came out at 11.2 µM (≈ 3.12 µg/mL) against Cryptococcus neoformans [1], 11.2 µM (≈ 3.12 µg/mL) against Cryptococcus neoformans [2], 22.5 µM (≈ 6.26 µg/mL) against Candida albicans [3] and 11.2 µM (≈ 3.12 µg/mL) in the experiment with Candida albicans [4].

For `CC(=O)OCC1=CCc2c(cc(O)c3c(=O)cc(C)oc23)OC1`, the minimal inhibitory concentration (MIC) in the experiment on Cryptococcus neoformans [1], with Cryptococcus neoformans [2], in the experiment on Candida albicans [3] and with Candida albicans [4] was 9.9 µM (≈ 3.13 µg/mL) throughout.

On to `CC(=O)OCC1=CCc2c(cc3oc(C)cc(=O)c3c2O)OC1`, for which the minimal inhibitory concentration (MIC) in the experiment on Cryptococcus neoformans [1] is 4.9 µM (≈ 1.55 µg/mL); with Cryptococcus neoformans [2], 4.9 µM (≈ 1.55 µg/mL); in the experiment on Candida albicans [3], 19.8 µM (≈ 6.26 µg/mL); in the experiment with Candida albicans [4], 19.8 µM (≈ 6.26 µg/mL).

As to `C[C@@H]1[C@H](O)[C@@H](C)/C=C/C=C/C=C/C=C/C=C/C=C/C=C/[C@H](O[C@@H]2O[C@H](C)[C@@H](O)[C@H](N)[C@@H]2O)C[C@@H]2O[C@](O)(C[C@@H](O)C[C@@H](O)[C@H](O)CC[C@@H](O)C[C@@H](O)CC(=O)O[C@H]1C)C[C@H](O)[C@H]2C(=O)O` [AMPHOTERICIN B], the minimum inhibitory concentration (MIC) against Cryptococcus neoformans [1] worked out at 0.42 µM (≈ 0.388 µg/mL); against Cryptococcus neoformans [2], 0.42 µM (≈ 0.388 µg/mL); with Candida albicans [3], 0.84 µM (≈ 0.776 µg/mL); in the experiment with Candida albicans [4], 0.42 µM (≈ 0.388 µg/mL).

In the case of `Cc1cc(=O)c2c(O)cc(O)cc2o1` [NOREUGENIN], the minimal inhibitory concentration (MIC) in the experiment with Cryptococcus neoformans [1], with Cryptococcus neoformans [2], in the experiment with Candida albicans [3] and against Candida albicans [4] was 16.3 µM (≈ 3.13 µg/mL) in each case.

For orientation: MIC means the lowest concentration found to suppress growth.
